The record followed here is ChEMBL document CHEMBL1151912, “ACE inhibitors hypothesis generation for selective design, synthesis and biological evaluation of 3-mercapto-2-methyl-propanoyl-pyrrolidine-3-imine derivatives as antihypertensive agents” (2009).

Structures are written as SMILES. The source made the active and inactive calls. The rule behind the calls is not given here.

Assay [1] has as its system Felis catus. As to the kind of experiment: Antihypertensive activity in anesthetized normotensive cat assessed as mean reduction of systolic blood pressure at 0.00246 mmol/kg relative to control. In kind it is functional, Artery. On the set-up: scale not given: the % may be the effect or the level left. In outline: (§1)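 Normotensive adult cats dosed at 0.00246 mmol/kg. Systolic and diastolic blood pressure recorded in mmHg and reported as mean ± SE. The value is the mean % change from the control group. Significance versus control was tested at p < 0.05.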

Assay [2] concerns Felis catus. As to the kind of experiment: Antihypertensive activity in anesthetized normotensive cat assessed as mean reduction of systolic blood pressure at 0.00246 mmol/kg. Type of assay: functional, Artery.
For assay [3], the system named is Felis catus. The experiment in a line: Antihypertensive activity in anesthetized normotensive cat assessed as mean reduction of diastolic blood pressure at 0.00246 mmol/kg relative to control. Type of assay: functional, Artery. The arrangement: scale not given: the % may be the effect or the level left. In outline:
as §1

In assay [4] the test system is Felis catus. The experiment in a line: Antihypertensive activity in anesthetized normotensive cat assessed as mean reduction of diastolic blood pressure at 0.00246 mmol/kg. Type of assay: functional, Artery.
The subject of assay [5] is Felis catus. The experiment in a line: Hypotensive activity in anesthetized normotensive cat at 0.0031 mmol/kg. In kind it is functional, organism-based.
Assay [6] relates to Felis catus. As to the kind of experiment: Hypotensive activity in anesthetized normotensive cat at 0.0012 mmol/kg. Type of assay: functional, organism-based.
The test system of assay [7] is Felis catus. The experiment in a line: Hypotensive activity in anesthetized normotensive cat at 0.0014 mmol/kg. In kind it is functional, organism-based.
Assay [8] has as its system Felis catus. As to the kind of experiment: Hypotensive activity in anesthetized normotensive cat at 0.00285 mmol/kg. Type of assay: functional, organism-based.

Consider `C[C@H](CS)C(=O)N1CCC[C@H]1C(=O)O` [CAPTOPRIL], for which the Activity in the assay on Felis catus [1] is on record as 20.91%; with Felis catus [3] it was 21.89%. For the same compound, the Systolic blood pressure with Felis catus [2] stood at 105.9 mmHg. Further, in the assay with Felis catus [4], the Diastolic blood pressure was determined as 97.6 mmHg.
Consider `COc1ccc(CC2/C(=N/O)CCN2C(=O)C(C)CS)cc1` (centres undefined), for which the Activity in the assay with Felis catus [1] came out at 9%; in the assay with Felis catus [3], 12.22%. Further, the Systolic blood pressure in the assay with Felis catus [2] is recorded as 121.9 mmHg. Besides, the result with Felis catus [5] was Active. In addition, the Diastolic blood pressure with Felis catus [4] worked out at 109.7 mmHg.
For the compound `CCOC(=O)C(C)/N=C1\CCN(C(=O)C(C)CS)C1Cc1ccc(OC)cc1` (centres undefined), the results for the Activity in the assay on Felis catus [1] and in the assay on Felis catus [3] were 30.37% and 32.8%, respectively. Moreover, the Systolic blood pressure in the assay on Felis catus [2] amounted to 93.3 mmHg. Also, the result with Felis catus [6] was Active. In addition, the Diastolic blood pressure in the assay on Felis catus [4] worked out at 84 mmHg.
Regarding `COc1ccc(CC2C(=O)CCN2C(=O)C(C)CS)cc1` (centres undefined), the Activity with Felis catus [1] is on record as 21.67%; in the assay with Felis catus [3] it was 8%. Besides, the result in the assay with Felis catus [7] was Active. Moreover, the Systolic blood pressure with Felis catus [2] is 104.9 mmHg. Also, the Diastolic blood pressure in the assay on Felis catus [4] is 115 mmHg.
With `COc1ccc(CC2/C(=N/CCO)CCN2C(=O)C(C)CS)cc1` (centres undefined), the Activity in the assay with Felis catus [1] was found to be 20.83%; in the assay with Felis catus [3] it was 9%. Besides, the outcome in the assay on Felis catus [8] was Active. Also, the Systolic blood pressure in the assay on Felis catus [2] came to 106 mmHg. For the same compound, the Diastolic blood pressure with Felis catus [4] was found to be 113.7 mmHg.
